Data on ten compounds can be found in ChEMBL document CHEMBL2146438, “Radiolabeled cyclosaligenyl monophosphates of 5-iodo-2'-deoxyuridine, 5-iodo-3'-fluoro-2',3'-dideoxyuridine, and 3'-fluorothymidine for molecular radiotherapy of cancer: synthesis and biological evaluation” (J Med Chem, 2012).

Each structure is given as a SMILES string. pIC50: −log10 of the molar value. Calls of active or inactive are those of the source. No cut-off for these calls is given here. Some results are limits rather than exact numbers.

In data set [1] the test system is U-87MG ATCC. The data set is described as follows: Cytotoxicity against human U87MG cells assessed as cell death at 18.5 kBq/mL after 8 weeks by clonogenic assay. It counts as functional, cell-based. The settings on record: tested as the 125I-labelled form. Put shortly: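 U-87 MG cells treated 24 h with increasing 125I agent concentrations, then grown in fresh medium; colony formation followed up to eight weeks versus vehicle-treated controls.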

Data set [2] deals with LS174T. The data set is described as follows: Cytotoxicity against human LS 174T cells assessed as incorporation of radioisotope at 185 kBq/mL after 4 hrs by gamma counting. It is filed as functional, cell-based. The settings on record: tested as the 125I-labelled form. In short, it runs like this: (§1)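 LS 174T cells exposed 4 h to 185 kBq/mL 125I agent, harvested immediately and plated for clonogenic survival (relative to untreated controls); 125I retained in nuclear DNA measured as mBq/cell.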

The test system of data set [3] is LS174T. The data set is described as follows: Cytotoxicity against human LS 174T cells assessed as colony formation at 185 kBq/mL after 4 hrs by clonogenic assay relative to control. It counts as functional, cell-based. Conditions: tested as the 125I-labelled form. Put shortly:
as §1

Data set [4] deals with U-87MG ATCC. The data set is described as follows: Cytotoxicity against human U87MG cells at 4.76 kBq/mL assessed as cell survival incubated for 1 hr followed by compound wash out measured after 24 hrs by clonogenic assay. Conditions: tested as the 125I-labelled form. It counts as functional, cell-based. Put shortly:
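U-87 MG cells treated 1 h with 4.76 kBq/mL 125I agent, then plated immediately or grown 24 h in fresh medium before clonogenic assay; surviving fraction relative to untreated control colonies.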

Data set [5] can be described thus: Half life of the compound in phosphate buffer at pH 7.3. It counts as physicochemical.
Data set [6] is described as follows: Chemical stability of the compound in phosphate buffer at pH 7.3. It counts as physicochemical.
The target of data set [7] is Cholinesterase (Homo sapiens, UniProt P06276). The data set can be described thus: Inhibition of human BChE after 24 hrs by microplate reader method.
Data set [8] is described as follows: Cellular uptake in human U87MG cell nucleus incubated for 1 hr followed by compound wash out measured after 24 hrs by gamma counting. It is filed as ADME, cell-based. Conditions: u-87mg atcc. In short, it runs like this:
(§2)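 U-87 MG cells treated 1 h with 125I-labelled diastereomers, fractionated either immediately or after 24 h in fresh nonradioactive medium; 125I counted in cytoplasm, soluble nuclear fraction and DNA.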

A short description of data set [9]: Cellular uptake in human U87MG DNA incubated for 1 hr followed by compound wash out measured after 24 hrs by gamma counting. It is filed as ADME, cell-based. Conditions: u-87mg atcc. In short, it runs like this: as §2
Data set [10] in a line: Cellular uptake in human U87MG cell cytoplasm incubated for 1 hr followed by compound wash out measured after 24 hrs by gamma counting. It is filed as ADME, cell-based. The settings on record: u-87mg atcc. Put shortly:
as §2

Data set [11] is described as follows: Cellular uptake in human LS 174T cells at 35.1 +/- 0.3 kBq/mL after 3 hrs by gamma counting. It counts as ADME, cell-based. The settings on record: ls174t. Put shortly:
(§3)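 Time-course uptake of resolved 125I-labelled diastereomers in LS 174T (colorectal) or OVCAR-3 (ovarian) cells at the stated radioactive concentration; cell-associated radioactivity counted at each time point; mean and std dev, n = 3 per time.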

A short description of data set [12]: Cellular uptake in human LS 174T cells by gamma counting. It is filed as ADME, cell-based. Conditions: ls174t.
Data set [13] relates to OVCAR-3. The data set can be described thus: Cellular uptake in human OVCAR3 cells at 35.1 +/- 0.3 kBq/mL after 3 hrs by gamma counting. It is filed as ADME, cell-based. Conditions: ovcar-3, 3 h. In short, it runs like this:
as §3

In data set [14] the test system is OVCAR-3. The data set is described as follows: Cellular uptake in human OVCAR3 cells at 35.1 +/- 0.3 kBq/mL after 6 hrs by gamma counting. It is filed as ADME, cell-based. Conditions: ovcar-3, 6 h. Put shortly: (§4)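 Time-course uptake in LS 174T or OVCAR-3 cells at 35.1±0.3 kBq/mL, continued to 6 h; cell-associated 125I counted; mean and std dev, n = 3 per time.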

Data set [15] can be described thus: Cellular uptake in human LS 174T cells at 35.1 +/- 0.3 kBq/mL after 6 hrs by gamma counting. It counts as ADME, cell-based. Conditions: ls174t. In short, it runs like this:
as §4

Data set [16] can be described thus: Cellular uptake in human OVCAR3 cell nucleus assessed as per 10^3 cells after 1 hr by gamma counting. It is filed as ADME, cell-based. The settings on record: ovcar-3, 1 h, 1 h. Put shortly:
(§5)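 OVCAR-3 cells incubated 1 h with 55.5 (0.04) kBq/mL 125I-labelled agent (diastereomer mixtures or resolved slow isomers); fractionated either immediately or after 24 h further growth in fresh nonradioactive medium; 125I in cytoplasm and nucleus counted as cpm/10^3 cells with std dev.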

Data set [17] is described as follows: Cellular uptake in human OVCAR3 cell nucleus assessed as per 10^3 cells after 24 hrs by gamma counting. It is filed as ADME, cell-based. Conditions: ovcar-3, 24 h, 24 h. Put shortly:
as §5

The nature of data set [18]: Cellular uptake in human OVCAR3 cell cytoplasm assessed as per 10^3 cells after 1 hr by gamma counting. Conditions: ovcar-3, 1 h, 1 h. It counts as ADME, cell-based. Put shortly: as §5
A short description of data set [19]: Cytotoxicity against human LS 174T cells assessed as colony formation at 114.5 kBq/mL incubated for 4 hrs measured after 21 days by clonogenic assay. It is filed as functional, LS174T. In short, it runs like this:
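LS 174T cells exposed 4 h to 114.5 kBq/mL 125I agent, cultured 24 h in nonradioactive medium, then harvested and plated; colonies counted after 21 days; surviving fraction = treated colonies / untreated control colonies.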

Data set [20] can be described thus: Cellular uptake in human OVCAR3 cell cytoplasm assessed as per 10^3 cells after 24 hrs by gamma counting. Conditions: ovcar-3, 24 h, 24 h. It is filed as ADME, cell-based. Put shortly: as §5
For data set [21], the system named is Nucleic Acid. The data set can be described thus: Binding affinity to human U87MG cell DNA at 185 kBq/mL after 120 hrs by gamma counting. It is filed as nucleic-acid assay. The settings on record: U-87MG ATCC, tested as the 125I-labelled form. Put shortly:
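U-87 MG glioblastoma cells exposed continuously to 185 kBq/mL 125I-labelled agent for 120 h; DNA isolated and DNA-associated 125I counted.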

Data set [22] has as its system Nucleic Acid. The data set can be described thus: Binding affinity to human U87MG cell DNA at 27.3 kBq/mL incubated for 24 hrs followed by compound wash out measured after 144 hrs by gamma counting. It is filed as nucleic-acid assay. The settings on record: U-87MG ATCC, tested as the 125I-labelled form. In short, it runs like this:
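U-87 MG cells treated 24 h with 27.3 kBq/mL 125I-labelled agent, then grown a further 144 h in fresh medium; 125I retained in DNA counted.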

Data set [23] relates to Nucleic Acid. The data set is described as follows: Binding affinity to human U87MG cell DNA at 19.6 kBq/mL after 40 hrs by gamma counting. It counts as nucleic-acid assay. The settings on record: U-87MG ATCC, tested as the 125I-labelled form. Put shortly: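 U-87 MG cells incubated 40 h with 19.6 kBq/mL 125I-labelled agent; 125I in DNA measured (genomic tips DNA isolation), expressed as mBq 125I/cell.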

A short description of data set [24]: Cellular uptake in human OVCAR3 cytoplasm at 55.5 kBq/mL incubated for 1 hr followed by compound wash out measured after 24 hrs by gamma counting. The settings on record: ovcar-3, 1 h. It counts as ADME, cell-based. Put shortly: as §5

Cholinesterase, sequence (P06276 whole entry): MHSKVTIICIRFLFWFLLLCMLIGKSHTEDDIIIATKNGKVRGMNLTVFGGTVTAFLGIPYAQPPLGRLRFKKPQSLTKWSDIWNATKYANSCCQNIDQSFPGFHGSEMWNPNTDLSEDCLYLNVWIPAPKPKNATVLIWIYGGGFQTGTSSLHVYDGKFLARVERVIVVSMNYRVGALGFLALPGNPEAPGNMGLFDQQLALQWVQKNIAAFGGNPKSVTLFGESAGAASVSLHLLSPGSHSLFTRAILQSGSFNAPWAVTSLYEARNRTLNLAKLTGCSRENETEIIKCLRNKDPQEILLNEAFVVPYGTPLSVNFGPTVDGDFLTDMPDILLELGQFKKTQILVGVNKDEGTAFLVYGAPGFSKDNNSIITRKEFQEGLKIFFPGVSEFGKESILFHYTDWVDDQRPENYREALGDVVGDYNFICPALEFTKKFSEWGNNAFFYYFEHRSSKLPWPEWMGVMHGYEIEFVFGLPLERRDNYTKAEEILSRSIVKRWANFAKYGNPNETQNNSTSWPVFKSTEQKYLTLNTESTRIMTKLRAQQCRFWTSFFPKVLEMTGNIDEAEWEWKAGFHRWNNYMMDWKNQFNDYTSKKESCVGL

As to `O=c1[nH]c(=O)n([C@H]2C[C@H](O)[C@@H](COP3(=O)OCc4ccccc4O3)O2)cc1I` (stereo in doubt; form 3), the outcome in [1] was Active.

As to `Cc1cccc2c1OP(=O)(OC[C@H]1O[C@@H](n3cc(I)c(=O)[nH]c3=O)C[C@@H]1O)OC2` (stereo in doubt; form 3), the outcome in data set [2] was Active.

Consider `Cc1cccc2c1OP(=O)(OC[C@H]1O[C@@H](n3cc(I)c(=O)[nH]c3=O)C[C@@H]1O)OC2` (stereo in doubt; form 4), for which the result in data set [3] and in data set [2] was Active.

Regarding `CC(C)(C)c1cc(C(C)(C)C)c2c(c1F)COP(=O)(OC[C@H]1O[C@@H](n3cc(I)c(=O)[nH]c3=O)C[C@@H]1F)O2` (stereo in doubt), the result in data set [4] was inactive.

Consider `CC(C)(C)c1cc(C(C)(C)C)c2c(c1F)COP(=O)(O[C@H]1C[C@H](n3cc(I)c(=O)[nH]c3=O)O[C@@H]1CO)O2` (stereo in doubt; form 2), for which the t1/2 in data set [5] turned out to be 17.3 h. The K in [6] is listed as 6.67 ×10⁻⁴ /min. Further, the pIC50 in data set [7] is below 2.52.

In turn, `CC(C)(C)c1cc(C(C)(C)C)c2c(c1F)COP(=O)(OC[C@H]1O[C@@H](n3cc([125I])c(=O)[nH]c3=O)C[C@@H]1F)O2` (stereo in doubt; form 1) displayed a t1/2 in data set [5] of 38.5 h. The K in [6] is given as 3.01 ×10⁻⁴ /min. Moreover, the Drug uptake result in data set [8], in [9] and in [10] was “Active” in each case.

Take `Cc1cccc2c1OP(=O)(OC[C@H]1O[C@@H](n3cc([125I])c(=O)[nH]c3=O)C[C@@H]1O)OC2` (stereo in doubt; form 1): the Drug uptake entry in [11], in [12], in [13], in data set [14] and in data set [15] was “Active” each time. For the same compound, in data set [5], the t1/2 stood at 21.2 h. The same compound returned a K in [6] of 5.44 ×10⁻⁴ /min.

In the case of `O=c1[nH]c(=O)n([C@H]2C[C@H](O)[C@@H](COP3(=O)OCc4ccccc4O3)O2)cc1[125I]` (stereo in doubt; form 2), the Drug uptake is given as 4.9 cpm in [16], 31.3 cpm in data set [17], 14.8 cpm in data set [18] and 6 cpm in data set [20]. The compound also showed a t1/2 in [5] of 7.6 h. In addition, the K in [6] stood at 1.52 ×10⁻³ /min. Moreover, in data set [19], the Activity is 38%.

For `O=c1[nH]c(=O)n([C@H]2C[C@H](O)[C@@H](COP3(=O)OCc4ccccc4O3)O2)cc1I` (stereo in doubt; form 4), the result in data set [21], in [22], in [23] and in data set [1] was Active.

Regarding `Cc1cccc2c1OP(=O)(OC[C@H]1O[C@@H](n3cc([125I])c(=O)[nH]c3=O)C[C@@H]1O)OC2` (stereo in doubt; 7b), the Drug uptake in [16] is on record as 4.5 cpm; in [17], 25.9 cpm; in data set [18] it was 11.7 cpm; in data set [24] it was “Active”; in [20] it was 1.6 cpm.
